Assay results reported in article PMC2223364 (The Journal of General Physiology, 1999).
Where “and” joins values, the source holds several entries; their conditions need not be identical. Equal values may be shown once. Read-outs that look alike come from different tables or passages of the source. Ends that are not written are not given here.

Experiments:
[1] = test system: maxi-KCa channels; conditions: cited from earlier work
[2] = test system: cyclic nucleotide–gated channels; conditions: ref Kramer et al., 1994; cited from earlier work
[3] = target: rat muscle maxi-KCa channel, internal pore (Rattus norvegicus, UniProt Q62976); assay: Single-channel block by ball peptide homologue; format: biochemical; conditions: for Kd: BP alone, +30 mV, 50 mM KCl, pH 7.4
Outline: (§1)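 Single rat skeletal muscle maxi-KCa channels were taken from plasma membrane vesicles and fused into planar bilayers of 80% POPE/20% POPC. Recordings used symmetrical 50 mM KCl and 10 mM MOPS-KOH, pH 7.4. Internal CaCl2 was 200 μM, raised to 500 μM in some experiments to keep open probability >0.9. Holding was +30 mV at 20–23°C, with Ag/AgCl electrodes and agar-KCl bridges.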

[4] = target: rat muscle maxi-KCa channel, intracellular sites (Rattus norvegicus, UniProt Q62976); assay: Ligand interaction of BP and DTX-I on single maxi-KCa channels, planar bilayer; format: biochemical
Outline: as §1

[5] = test system: maxi-KCa channel (external ChTX site); assay: Slow block by external charybdotoxin in absence and presence of internal DTX-I; format: biochemical, rat
[6] = test system: maxi-KCa channel (external TEA site); assay: Fast block by external TEA in absence and presence of internal DTX-I; format: biochemical, rat; conditions: 460 nM DTX-I; P = 0.1
Outline: as §1

[7] = target: rat muscle maxi-KCa channel (large conductance Ca^2+-activated K^+ channel), intracellular site; assay: Single-channel substate kinetics of one Kunitz inhibitor; format: biochemical
Outline: as §1

[8] = target: rat muscle maxi-KCa channel (large conductance Ca^2+-activated K^+ channel), intracellular site; assay: Ligand interaction of BPTI and DTX-I on single maxi-KCa channels, planar bilayer; format: biochemical
Outline: as §1

[9] = test system: serine proteinases (chymotrypsin/trypsin family); conditions: BPTI and related Kunitz molecules; ref Dufton, 1985; Capasso et al., 1997; cited from earlier work
[10] = read-out: Kd (studied alone), abstract, one-site binding kinetics, unoccupied channel

Sequence of rat muscle maxi-KCa channel, internal pore (Q62976 whole entry, the tested form may be a part): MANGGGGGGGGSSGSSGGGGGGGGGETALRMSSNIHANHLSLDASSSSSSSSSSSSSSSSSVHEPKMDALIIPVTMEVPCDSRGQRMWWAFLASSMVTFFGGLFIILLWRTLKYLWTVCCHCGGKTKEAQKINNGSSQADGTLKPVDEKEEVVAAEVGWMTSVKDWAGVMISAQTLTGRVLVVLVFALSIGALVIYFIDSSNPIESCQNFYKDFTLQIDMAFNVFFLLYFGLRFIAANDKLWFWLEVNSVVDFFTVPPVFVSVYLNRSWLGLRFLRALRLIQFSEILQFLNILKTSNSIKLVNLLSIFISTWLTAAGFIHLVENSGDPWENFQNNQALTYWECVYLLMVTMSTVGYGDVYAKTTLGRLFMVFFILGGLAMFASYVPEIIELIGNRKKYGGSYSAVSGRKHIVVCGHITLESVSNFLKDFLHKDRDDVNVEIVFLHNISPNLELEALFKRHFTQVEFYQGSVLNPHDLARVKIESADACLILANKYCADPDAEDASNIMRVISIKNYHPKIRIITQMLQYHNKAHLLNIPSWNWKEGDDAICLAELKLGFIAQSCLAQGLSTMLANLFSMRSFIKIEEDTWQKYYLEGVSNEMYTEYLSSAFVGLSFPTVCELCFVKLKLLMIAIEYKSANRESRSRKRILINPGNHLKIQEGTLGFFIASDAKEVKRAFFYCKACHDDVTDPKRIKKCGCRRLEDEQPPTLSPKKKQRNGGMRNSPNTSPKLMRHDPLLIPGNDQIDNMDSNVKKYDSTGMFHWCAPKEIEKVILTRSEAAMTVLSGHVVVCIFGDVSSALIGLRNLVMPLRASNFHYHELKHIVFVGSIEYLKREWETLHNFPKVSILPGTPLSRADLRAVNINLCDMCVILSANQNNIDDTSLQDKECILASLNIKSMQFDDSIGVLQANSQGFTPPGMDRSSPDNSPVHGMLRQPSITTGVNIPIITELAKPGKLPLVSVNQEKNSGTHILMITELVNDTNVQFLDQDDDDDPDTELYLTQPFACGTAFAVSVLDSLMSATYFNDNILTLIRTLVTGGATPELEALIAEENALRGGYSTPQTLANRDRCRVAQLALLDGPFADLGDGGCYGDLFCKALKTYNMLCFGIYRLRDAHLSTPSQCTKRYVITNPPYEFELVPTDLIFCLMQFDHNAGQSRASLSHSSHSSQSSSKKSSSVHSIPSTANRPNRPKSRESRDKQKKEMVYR
Sequence of rat muscle maxi-KCa channel, intracellular sites (Q62976 whole entry): as the sequence (Q62976 whole entry, the tested form may be a part) above

## Shaker ball peptide: 20-residue NH2 terminus of the Shaker K^+ channel of Drosophila that mediates rapid inactivation (MAAVAVLYVLGKKRQHRKKQ)
[1]; ref Foster et al., 1992, Toro et al.
  block of maxi-KCa channels: known to block maxi-KCa channels by a pore-occlusion mechanism
[2]
  block of cyclic nucleotide–gated channels: blocks other types of ion channels

## MAAVAVLYVLGKKRQHRKKQ [BP]
[3]; equilibrium dissociation constant B1 = b−1/b1 (BP from BBP), unoccupied channel, kinetic ratio
  Kd: 0.00716 µM
[3]; equilibrium dissociation constant B1 from PU vs [BP] (Eq. 15), 4.5–6.5 h data pooled from three to seven single channels
  Kd: 0.00885 µM
[3]; pH 7.4, read-out: bimolecular association rate constant b1 (BP to U)
  kon: 8.17e+07 M⁻¹ s⁻¹
[3]; pH 7.4, read-out: dissociation rate constant b−1 (BP from BBP)
  koff: 0.585 s⁻¹
[4]
  Kd: 0.057 µM
[4]; pH 7.4, read-out: association rate constant b2 (BP to SDTX)
  kon: 1.85e+06 M⁻¹ s⁻¹
[4]; read-out: dissociation rate constant b−2 (BP from BBP/DTX)
  koff: 0.105 s⁻¹

## charybdotoxin [ChTX]
[5]; 460 nM internal DTX-I
  binding interaction of external ChTX with internal DTX-I: no detectable binding interaction
[5]; 460 nM internal DTX-I, +30 mV
  koff of ChTX, presence of DTX-I: 0.0350 ± 0.0003 s⁻¹
  kon of ChTX, presence of DTX-I: 2.89 ± 0.51 × 10^7 s^−1M^−1
[5]; external ChTX (10 nM), +30 mV
  koff of ChTX, absence of DTX-I: 0.0369 ± 0.0004 s⁻¹
  kon of ChTX, absence of DTX-I: 2.77 ± 0.42 × 10^7 s^−1M^−1
[5]; read-out: Kd of ChTX (koff/kon), absence of DTX-I, external ChTX (10 nM), +30 mV
  Kd: 0.00133 ± 0.0002 µM

## CC[N+](CC)(CC)CC [TEA, tetraethylammonium]
[3]; data not shown
  effect of internal TEA on BP association: decreases the association rate of BP homologue in a competitive fashion
[6]
  binding interaction of external TEA with internal DTX-I: no detectable binding interaction
[1]; Ba^2+ with BPTI, internal TEA with DTX-I, ref Lucchesi and Moczydlowski, 1991
  effect of BPTI or DTX-I on blocking affinity of internal blocker: not significantly affected
[1]; ref Toro et al., 1992
  inhibition of ball peptide block by TEA: inhibits ball peptide block of the maxi-KCa channel in a strictly competitive fashion

## dendrotoxin I (QPLRKLCILHRNPGRCYQKIPAFYYNQKKKQCEGFTWSGCGGNSNRFKTIEECRRTCIRK; ends and bridges not checked; cysteine pairing not given here; UniProt P00979 1-60, looked up) [DTX-I]
[7]; [10]
  Kd: 0.0165 µM
[7]; read-out: equilibrium dissociation constant J1 = j−1/4j1 (DTX-I from SDTX), DTX-I, unoccupied channel, +30 mV, 50 mM KCl, pH 7.4
  Kd: 0.0165 µM
[8]; read-out: equilibrium dissociation constant J2, DTX-I binding to BPTI-occupied channel, from slope of τBURST vs [BPTI], Eq. 7, 460 nM DTX-I, +30 mV, 50 mM KCl, pH 7.4
  Kd: 0.178 µM
[4]; read-out: equilibrium dissociation constant J3 (DTX-I from BBP/DTX), DTX-I binding to BP-blocked state, from τBP, Eq. 19, +30 mV, 50 mM KCl, pH 7.4
  Kd: 0.139 µM

## bovine pancreatic trypsin inhibitor [BPTI]
[7]; 8 μM internal BPTI (1.0 at 0 μM), +30 mV
  probability of the channel residing in the fully open conductance state: ~0.15
[7]; BPTI alone, internal, 1-8 μM, +30 mV, symmetrical 50 mM KCl, 10 mM MOPS-KOH pH 7.4, 200 μM internal Ca2+, 20–23°C, mean of four τS means, single-exponential
  mean lifetime of BPTI-induced substate (τS): ~0.41 s and 0.411 ± 0.022 s
[7]; BPTI alone, internal, fit of τU to Eq. 2, +30 mV, 50 mM KCl, pH 7.4
  apparent association rate constant 4k1: 1.63 ± 0.07 × 10^6 s^−1M^−1
[7]; BPTI alone, internal, from τS (Eq. 1), ±SEM, +30 mV, 50 mM KCl, pH 7.4
  dissociation rate constant k−1: 2.43 ± 0.13 s⁻¹
[7]; BPTI, unoccupied channel, +30 mV, 50 mM KCl, pH 7.4
  equilibrium dissociation constant K1 (kinetic ratio k−1/4k1): 1.49 ± 0.10 µM and 1.49 µM
[7]; fit of PU vs [BPTI]
  Hill coefficient n: 1.0
[7]; ligand alone, internal, +30 mV
  substate current level: ~27 % of unitary current
[7]; [10]
  Kd: 1.49 µM
[7]; words
  binding kinetics when studied alone: one-site binding kinetics
[8]; 8 μM BPTI, 460 nM DTX-I
  relief of the DTX substate: ~30%
[8]; BPTI titration at 460 nM DTX-I, measured
  slope of τBURST vs [BPTI]: 3.25 s/µM
[8]; BPTI titration, 460 nM DTX-I
  KApp for relief of normalized DTX-substate probability, best fit to Eq. 10: 17.8 µM and 17.8 ± 1.7 µM
[8]; DTX-occupied vs unoccupied channel
  decrease of BPTI affinity when DTX-I is bound (K2/K1): 11.7 fold and 11.7 ± 2.1 fold and ~11 fold
[8]; over 0–8 μM BPTI at 460 nM DTX-I
  increase in mean τS-DTX: 47%
[8]; read-out: Kd of BPTI when DTX-I is bound, abstract, DTX-occupied channel
  Kd: 17.5 µM
[9]
  inhibition of chymotrypsin/trypsin family serine proteinases: potent inhibitors
